In one series the test system is Human alphaherpesvirus 2. The experiment in a line: Antiviral activity against Herpes simplex virus 2 G infected in human HEL cells assessed as reduction of virus-induced cytopathogenicity at 250 uM. The format is functional, organism-based. The conditions noted are these: strain G. The essentials: (§1)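 Confluent monolayers (HEL fibroblasts, Vero, or HeLa cells as listed) were infected with 100 CCID50 of virus in the presence of varying compound concentrations. Virus-induced cytopathicity or plaque formation was scored once cytopathicity was complete in untreated infected controls. EC50 was taken as the concentration reducing cytopathogenicity or plaque formation by 50%.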

For series [1], the system named is Mammalian orthoreovirus 1. Briefly: Antiviral activity against Reovirus 1 infected in african green monkey Vero cells assessed as reduction of virus-induced cytopathogenicity at 250 uM. The format is functional, organism-based. The procedure, abridged:
as §1

The next series concerns Punta Toro virus. The experiment in a line: Antiviral activity against Punta Toro virus infected in african green monkey Vero cells assessed as reduction of virus-induced cytopathogenicity at 250 uM. The format is functional, organism-based. The essentials: as §1
(In general: Damage to the host cells serves as the signal in cytopathic effect assays.)

The test system of a further series is Vero. The experiment in a line: Cytotoxicity against african green monkey Vero cells assessed as alteration of cell morphology up to 100 uM by microscopic analysis. The format is cell-based. As to conditions: chlorocebus sabaeus. The essentials:
(§2)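 Uninfected host-cell cultures were exposed to compound and examined by microscopy. Cytotoxicity was expressed as the minimum cytotoxic concentration (MCC) causing a microscopically detectable alteration of normal cell morphology.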

The test system of series [2] is Respiratory syncytial virus. The experiment in a line: Antiviral activity against Respiratory syncytial virus long infected in human HeLa cells assessed as reduction of virus-induced cytopathogenicity at 250 uM. The format is functional, organism-based. The procedure, abridged:
as §1

The next series relates to Feline coronavirus. The experiment in a line: Antiviral activity against Feline coronavirus infected in cat CRFK cells assessed as reduction of virus-induced cytopathogenicity at 250 uM. The format is functional, organism-based.
Series [3] relates to Vesicular stomatitis virus. The experiment in a line: Antiviral activity against Vesicular stomatitis virus infected in human HeLa cells assessed as reduction of virus-induced cytopathogenicity at 250 uM. The format is functional, organism-based. The procedure, abridged: (§3)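 Confluent cell monolayers were infected with 100 CCID50 of virus while exposed to varying compound concentrations. Cytopathicity was scored once it was complete in untreated infected controls. EC50 was taken as the concentration that reduced virus-induced cytopathogenicity by 50%.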

The test system of another series is MDCK. Briefly: Cytotoxicity against dog MDCK cells assessed as alteration of cell morphology up to 100 uM by microscopic analysis. The format is cell-based, Canis lupus familiaris. The essentials: as §2
For another series, the system named is HeLa. Briefly: Cytotoxicity against human HeLa cells assessed as alteration of cell morphology up to 100 uM by microscopic analysis. The format is cell-based. The essentials:
as §2

For series [4], the system named is Vesicular stomatitis virus. Briefly: Antiviral activity against Vesicular stomatitis virus infected in human HEL cells assessed as reduction of virus-induced cytopathogenicity at 250 uM. The format is functional, organism-based. The essentials:
as §3

Another series concerns Coxsackievirus B4. The experiment in a line: Antiviral activity against Coxsackievirus B4 infected in african green monkey Vero cells assessed as reduction of virus-induced cytopathogenicity at 250 uM. The format is functional, organism-based. The essentials: as §1
The subject of series [5] is Human alphaherpesvirus 1. Briefly: Antiviral activity against Herpes simplex virus 1 KOS infected in human HEL cells assessed as reduction of virus-induced cytopathogenicity at 250 uM. The format is functional, organism-based. The essentials: as §1
The subject of another series is Influenza B virus. The experiment in a line: Antiviral activity against Influenza B virus infected in dog MDCK cells assessed as reduction of virus-induced cytopathogenicity at 250 uM. The format is functional, organism-based. The procedure, abridged:
as §3

A further series relates to Felid alphaherpesvirus 1. Briefly: Antiviral activity against Feline herpes virus infected in cat CRFK cells assessed as reduction of virus-induced cytopathogenicity at 250 uM. The format is functional, organism-based.
Series [6] deals with Human immunodeficiency virus 2. Briefly: Antiviral activity against Human immunodeficiency virus 2 ROD infected in human CEM cells assessed as reduction of virus-induced giant cell formation at 250 uM after 4 to 5 days. The format is functional, organism-based. As to conditions: CCRF-CEM. The procedure, abridged: (§4)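 CEM cells at 3 × 10^5 cells/mL were infected with HIV at 100 CCID50 per mL in the presence of compound dilutions. They were held 4–5 days at 37 °C in humidified CO2. Syncytium (giant cell) formation was scored microscopically, and EC50 was taken as the concentration inhibiting giant cell formation by 50%.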

A short description of series [7]: Cytotoxicity against cat CRFK cells assessed as alteration of cell morphology up to 100 uM by microscopic analysis. The format is cell-based, Felis catus. The procedure, abridged:
as §2

Series [8] has as its system Human immunodeficiency virus 1. Briefly: Antiviral activity against Human immunodeficiency virus 1 3B infected in human CEM cells assessed as reduction of virus-induced giant cell formation at 250 uM after 4 to 5 days. As to conditions: CCRF-CEM. The format is functional, organism-based. The procedure, abridged:
as §4

The test system of series [9] is Human alphaherpesvirus 1. The experiment in a line: Antiviral activity against thymidine kinase-deficient, ACV-resistant Herpes simplex virus 1 KOS infected in human HEL cells assessed as reduction of virus-induced cytopathogenicity at 250 uM. The format is functional, organism-based. The procedure, abridged: as §3
Series [10] relates to Influenza A virus. The experiment in a line: Antiviral activity against Influenza A virus H3N2 infected in dog MDCK cells assessed as reduction of virus-induced cytopathogenicity at 250 uM. The format is functional, organism-based. The essentials: as §3
A further series relates to Human respirovirus 3. Briefly: Antiviral activity against Parainfluenza virus 3 infected in african green monkey Vero cells assessed as reduction of virus-induced cytopathogenicity at 250 uM. The format is functional, organism-based. The essentials:
as §1

Another series relates to HEL. The experiment in a line: Cytotoxicity against human HEL cells assessed as alteration of cell morphology up to 100 uM by microscopic analysis. The format is cell-based. The procedure, abridged:
as §2

In series [11] the test system is Influenza A virus. The experiment in a line: Antiviral activity against Influenza A virus H1N1 infected in dog MDCK cells assessed as reduction of virus-induced cytopathogenicity at 250 uM. The format is functional, organism-based. The procedure, abridged: as §3
The next series concerns Sindbis virus. Briefly: Antiviral activity against Sindbis virus infected in african green monkey Vero cells assessed as reduction of virus-induced cytopathogenicity at 250 uM. The format is functional, organism-based. The procedure, abridged:
as §1

The source made the active and inactive calls. The rule behind the calls is not given here.

For `CCOP(=O)(OCC)[C@@H]1C[C@H](C(=O)Nc2ccccc2[N+](=O)[O-])ON1C` (mixture of isomers), the inhibition entry (in the series on Human alphaherpesvirus 2; in series [1]; with Punta Toro virus; in [2]; in the series on Feline coronavirus; in series [3]) was “inactive” throughout. In addition, the inhibition entry (in series [4]; in the series with Coxsackievirus B4; with Human alphaherpesvirus 1 [5]; with Influenza B virus; in the series with Felid alphaherpesvirus 1; in [6]) was “inactive” each time. Further, the inhibition result (in series [8]; in the series with Human alphaherpesvirus 1 [9]; in the series on Influenza A virus [10]; with Human respirovirus 3; with Influenza A virus [11]; in the series with Sindbis virus) was “inactive” throughout. Moreover, the Activity entry (with Vero; in the series with MDCK; with HeLa; in series [7]; in the series with HEL) was “Non-toxic” each time.

For the compound `CCOP(=O)(OCC)[C@@H]1C[C@@H](C(=O)Nc2ccccc2Cl)ON1C` (racemic), the inhibition entry (in the series on Human alphaherpesvirus 2; in [1]; in the series on Punta Toro virus; in series [2]; in the series on Feline coronavirus; in series [3]) was “inactive” in each case. In addition, the inhibition result (in [4]; with Coxsackievirus B4; in the series on Human alphaherpesvirus 1 [5]; in the series with Influenza B virus; with Felid alphaherpesvirus 1; in series [6]) was “inactive” throughout. The inhibition entry (in [8]; with Human alphaherpesvirus 1 [9]; with Influenza A virus [10]; in the series with Human respirovirus 3; in the series with Influenza A virus [11]; in the series on Sindbis virus) was “inactive” throughout. Moreover, the Activity entry (in the series on Vero; in the series with MDCK; with HeLa; in series [7]; in the series on HEL) was “Non-toxic” each time.

In the case of `CCOc1ccc(NC(=O)[C@H]2C[C@@H](P(=O)(OCC)OCC)N(C)O2)cc1` (racemic), the inhibition entry (in the series on Human alphaherpesvirus 2; in [1]; in the series on Punta Toro virus; in [2]; with Feline coronavirus; in [3]) was “inactive” in each case. Besides, the inhibition result (in [4]; in the series with Coxsackievirus B4; with Human alphaherpesvirus 1 [5]; in the series on Influenza B virus; in the series on Felid alphaherpesvirus 1; in series [6]) was “inactive” throughout. In addition, the inhibition result (in series [8]; in the series on Human alphaherpesvirus 1 [9]; in the series on Influenza A virus [10]; with Human respirovirus 3; in the series with Influenza A virus [11]; in the series with Sindbis virus) was “inactive” each time. In addition, the Activity entry (with Vero; in the series on MDCK; in the series on HeLa; in series [7]; in the series with HEL) was “Non-toxic” each time.

`CCOP(=O)(OCC)[C@@H]1C[C@H](C(=O)Nc2cc(OC)c(OC)c(OC)c2)ON1C` (racemic): the inhibition result (in the series with Human alphaherpesvirus 2; in series [1]; in the series with Punta Toro virus; in series [2]; in the series with Feline coronavirus; in [3]) was “inactive” in each case. Besides, the inhibition result (in [4]; in the series with Coxsackievirus B4; in the series with Human alphaherpesvirus 1 [5]; with Influenza B virus; with Felid alphaherpesvirus 1; in series [6]) was “inactive” each time. Besides, the inhibition result (in series [8]; in the series on Human alphaherpesvirus 1 [9]; in the series with Influenza A virus [10]; with Human respirovirus 3; in the series on Influenza A virus [11]; in the series with Sindbis virus) was “inactive” each time. For the same compound, the Activity entry (in the series on Vero; in the series with MDCK; in the series with HeLa; in [7]; with HEL) was “Non-toxic” throughout.

`CCOP(=O)(OCC)[C@H]1C[C@H](C(=O)Nc2cccc(C)c2)ON1C` (racemic): the inhibition result (in the series on Human alphaherpesvirus 2; in [1]; in the series on Punta Toro virus; in series [2]; in the series with Feline coronavirus; in [3]) was “inactive” in each case. Besides, the inhibition result (in series [4]; with Coxsackievirus B4; in the series on Human alphaherpesvirus 1 [5]; in the series on Influenza B virus; in the series with Felid alphaherpesvirus 1; in series [6]) was “inactive” each time. In addition, the inhibition result (in [8]; with Human alphaherpesvirus 1 [9]; with Influenza A virus [10]; with Human respirovirus 3; in the series on Influenza A virus [11]; in the series with Sindbis virus) was “inactive” in each case. Moreover, the Activity result (with Vero; in the series on MDCK; with HeLa; in series [7]; in the series with HEL) was “Non-toxic” in each case.

Regarding `CCOP(=O)(OCC)[C@H]1C[C@H](C(=O)Nc2cccc(OC)c2)ON1C` (racemic), the inhibition entry (in the series on Human alphaherpesvirus 2; in series [1]; in the series with Punta Toro virus; in [2]; with Feline coronavirus; in series [3]) was “inactive” throughout. The inhibition entry (in series [4]; with Coxsackievirus B4; in the series with Human alphaherpesvirus 1 [5]; with Influenza B virus; in the series on Felid alphaherpesvirus 1; in series [6]) was “inactive” in each case. Further, the inhibition entry (in series [8]; with Human alphaherpesvirus 1 [9]; in the series with Influenza A virus [10]; in the series on Human respirovirus 3; with Influenza A virus [11]; with Sindbis virus) was “inactive” each time. In addition, the Activity result (in the series on Vero; in the series with MDCK; in the series on HeLa; in series [7]; with HEL) was “Non-toxic” throughout.

The record behind these values is ChEMBL document CHEMBL2331506, “Design, synthesis, antiviral and cytostatic evaluation of novel isoxazolidine nucleotide analogues with a carbamoyl linker” (Bioorg Med Chem, 2013).
